Active and inactive are the calls of the source. The rule behind the calls is not given here.
Legend:
Mus musculus [1] = assay: In vivo efficacy was evaluated for their ability to antagonize metrazole induced clonic convulsants in rat after ip injection.
Mus musculus [2] = assay: In vivo efficacy is evaluated by percent control of cerebellar GMP content in CF1 mice and result is expressed as crebrellar GMP levels in (drug+stress) treated mice and mice under stress.; assay type: functional
How it was run: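 Male CF-1 mice dosed orally in vehicle 122 (controls get vehicle, 1 mL/100 g), then given electric footshock stress. Killed 30 min after dosing. Cerebellum homogenized in 10 volumes of 1% perchloric acid, kept 30 min on ice, boiled 5 min, spun 17000g for 20 min. cGMP measured by radioimmunoassay. Expressed as % of the (drug + stress)/stress response versus vehicle-shock controls.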

Mus musculus [3] = species: Mus musculus; assay: Compound was evaluated for their ability to antagonize the muscle relaxation effects of benzodiazepine full agonist, triazolam.
[4] = Area under curve was determined for the compound after po dose of 5.46 mg/kg in rats; assay type: ADME, organism-based; design: dose 5.46 mg/kg, route oral; settings: rat, in vivo
[5] = Maximum serum concentration after po dose of 5.46 mg/kg in rats; assay type: ADME, organism-based; design: dose 5.46 mg/kg, route oral; settings: rat
[6] = Time at which Cmax was reached was determined for the compound after po dose of 5.46 mg/kg in rats; assay type: ADME, organism-based; design: dose 5.46 mg/kg, route oral; settings: rat, in vivo
How it was run: (§1)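 Male Sprague–Dawley rats dosed orally with compound in a solution formulation, n = 3–4 per compound; serum drug concentrations measured over time, lower limit of quantitation 50 ng/mL. Tmax reported as the range of observed values across animals.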

[7] = Half-life after po dose of 5.46 mg/kg in rats; assay type: ADME, organism-based; design: dose 5.46 mg/kg, route oral; settings: rat, in vivo
[8] = molecular target: GABA-A receptor; anion channel; assay: (§2) Displacement of [3H]flunitrazepam from GABA-A benzodiazepine receptor of rat cortical membranes; assay type: cell membranes, Membrane
How it was run: (§3)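 Rat membranes incubated 60 min at 4 °C with [3H]flunitrazepam, 50 µg membrane protein and graded test drug in 200 µL containing NaCl, 10 mM Hepes/Tris pH 7.4 and 1 mM MgCl2; bound ligand separated by rapid filtration on GF/B; mean affinity, SE ≤10% of mean.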

[9] = molecular target: T1, GABA-A receptor; anion channel (Rattus norvegicus) (UniProt O09028+P15431+P18506+P18508+P19969+P20236+P23574+P23576+P28471+P28473+P30191+P62813+P63079+P63138+Q91ZM7+Q9ES14); assay: Inhibition of [35S]TBPS binding to GABA-A Benzodiazepine receptor of rat brain membranes; assay type: cell membranes; settings: Membrane
[10] = molecular target: T2, GABA-A receptor; alpha-1/beta-2/gamma-2 (Homo sapiens) (UniProt P14867+P47870+P18507); assay: (§4) In vitro GABA-mediated chloride current in A293 cells expressing GABA-A benzodiazepine receptor alpha-1-beta-2-gamma-2 subunits at 5 uM; assay type: functional, cell-based; settings: HEK293
Mus musculus [11] = species: Mus musculus; assay: Ability to antagonize the muscle relaxation effect in mice caused by a benzodiazepine full agonist, triazolam.; assay type: functional
How it was run: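 Muscle relaxation induced by triazolam; test compound and triazolam given separately, traction scored 30 min after dosing; ED50 for blocking the relaxant effect.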

Mus musculus [12] = assay: In vivo efficacy is evaluated by percent control of cerebellar GMP levels in (drug+stress) treated mice/mice under stress; assay type: functional; design: concentration or dose not given beside the values
How it was run: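 Male CF-1 mice given drug orally in vehicle 122 before electric footshock stress, controls given vehicle (1 mL/100 g); killed 30 min after treatment; cerebellum homogenized in 1% perchloric acid, iced 30 min, boiled 5 min, spun 17000g 20 min; supernatant cGMP by radioimmunoassay, expressed as % of stress control.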

Mus musculus [13] = assay: In vivo acute electroshock physical dependence activity in mice; Not active.; assay type: functional, organism-based
Rattus norvegicus [14] = assay: In vivo efficacy evaluated for ability to antagonize metrazole induced clonic convulsions in rat after ip injection; assay type: functional
Rattus norvegicus [15] = assay: Total plasma clearance was determined for the compound after iv dose of 4.74 mg/kg in rats; assay type: ADME, organism-based; design: dose 4.74 mg/kg, route intravenous; settings: in vivo
Rattus norvegicus [16] = assay: Area under curve was determined for the compound after iv dose of 4.74 mg/kg in rats; assay type: ADME, organism-based; design: dose 4.74 mg/kg, route intravenous; settings: in vivo
[17] = Half-life after iv dose of 4.74 mg/kg in rats; assay type: ADME, organism-based; design: dose 4.74 mg/kg, route intravenous; settings: rat, in vivo
[18] = molecular target: T1, GABA-A receptor; anion channel (Rattus norvegicus); assay: as §2; assay type: cell membranes; design: concentration or dose not given beside the values; settings: Membrane, concentration not given here; how it was run: as §3
[19] = molecular target: T1, GABA-A receptor; anion channel (Rattus norvegicus); assay: Shift in [35S]TBPS binding to GABA-A Benzodiazepine receptor of rat brain membrane
[20] = molecular target: GABA A receptor alpha-3/beta-2/gamma-2 (Homo sapiens) (UniProt P47870+P18507+P34903); assay: In vitro GABA-mediated chloride current in A293 cells expressing GABA-A benzodiazepine receptor alpha-3-beta-2-gamma-2 subunits at 5 uM; assay type: functional, cell-based; settings: HEK293
Rattus norvegicus [21] = assay: Geller-cook activity was determined using wilcoxon signed rank test on non punished schedule at dose 0.3 mg/kg.; assay type: functional
How it was run: (§5)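 Geller–Cook conflict schedule with punished and nonpunished response rates recorded per treatment; 6 animals per dose, controls 12–17; each dose compared to its own control by Wilcoxon signed rank test, p < 0.05.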

Rattus norvegicus [22] = assay: Geller-cook activity was determined using wilcoxon signed rank test on non punished schedule at dose 1 mg/kg.; assay type: functional; how it was run: as §5
Rattus norvegicus [23] = assay: Geller-cook activity was determined using wilcoxon signed rank test on non punished schedule at dose 3 mg/kg.; assay type: functional; how it was run: as §5
Rattus norvegicus [24] = assay: Geller-cook activity was determined using wilcoxon signed rank test on punished schedule at dose 0.3 mg/kg.; assay type: functional; how it was run: as §5
Rattus norvegicus [25] = assay: Geller-cook activity was determined using wilcoxon signed rank test on punished schedule at dose 1 mg/kg.; assay type: functional; how it was run: as §5
Rattus norvegicus [26] = assay: Geller-cook activity was determined using wilcoxon signed rank test on punished schedule at dose 3 mg/kg.; assay type: functional; how it was run: as §5
Rattus norvegicus [27] = assay: Mean number of shocks in vogel''s punished licking assay in rats by 3 mg/kg Diazepam; assay type: functional
How it was run: (§6)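 Vogel punished licking test in rats; number of shocks accepted recorded per dose group (n 6–10); each dose compared with the 0 mg/kg group of the same experiment by Wilcoxon rank sum test.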

Rattus norvegicus [28] = assay: Mean number of shocks produced by the compound in rats at a dose of 0 mg/kg was determined by vogel's punished licking assay; assay type: functional; how it was run: as §6
Rattus norvegicus [29] = assay: Mean number of shocks produced by the compound in rats at a dose of 0.3 mg/kg was determined by vogel's punished licking assay; assay type: functional; how it was run: as §6
Rattus norvegicus [30] = assay: Mean number of shocks produced by the compound in rats at a dose of 1 mg/kg was determined by vogel's punished licking assay; assay type: functional; how it was run: as §6
Rattus norvegicus [31] = assay: Mean number of shocks produced by the compound in rats at a dose of 10 mg/kg was determined by vogel's punished licking assay; assay type: functional; how it was run: as §6
Rattus norvegicus [32] = assay: Mean number of shocks produced by the compound in rats at a dose of 3 mg/kg was determined by vogel's punished licking assay; assay type: functional; how it was run: as §6
[33] = molecular target: T2, GABA-A receptor; alpha-1/beta-2/gamma-2 (Homo sapiens); assay: as §4; assay type: functional, cell-based; settings: HEK293; remark: listed apart in the source
[34] = Total plasma clearance Clp was determined for the compound after iv dose of 5.06 mg/kg in rats; assay type: ADME, organism-based; design: dose 5.06 mg/kg, route intravenous; settings: rat, read-out: Clp (converted)
[35] = Area under curve was determined for the compound after iv dose of 5.06 in rats; assay type: ADME, organism-based; settings: rat, in vivo
[36] = Area under curve was determined for the compound after po dose of 5.01 mg/kg in rats; assay type: ADME, organism-based; design: dose 5.01 mg/kg, route oral; settings: rat, in vivo
[37] = Maximum serum concentration was determined for the compound after po dose of 5.01 mg/kg in rats; assay type: ADME, organism-based; design: dose 5.01 mg/kg, route oral; settings: rat
[38] = Oral bioavailability at a dose of 5.01 mg/kg in rats; assay type: ADME, organism-based; settings: rat, in vivo
[39] = Time at which Cmax was reached was determined for the compound after po dose of 5.01 mg/kg in rats; assay type: ADME, organism-based; design: dose 5.01 mg/kg, route oral; settings: rat, in vivo; how it was run: as §1
[40] = Half-life after iv dose of 5.06 mg/kg in rats; assay type: ADME, organism-based; design: dose 5.06 mg/kg, route intravenous; settings: rat, in vivo
[41] = Half-life after po dose of 5.01 mg/kg in rats; assay type: ADME, organism-based; design: dose 5.01 mg/kg, route oral; settings: rat, in vivo
Mus musculus [42] = assay: In vivo acute electroshock physical dependence activity in mice; Inactive; assay type: functional, organism-based
Rattus norvegicus [43] = assay: Mean number of shocks produced by CDPZ in rats at a dose of 12 mg/kg was determined by vogel's punished licking assay; assay type: functional; how it was run: as §6
Mus musculus [44] = assay: In vivo acute electroshock physical dependence activity in mice; Active; assay type: functional, organism-based

SMILES	Ki [8]	Shift [9]	Change in Cl- current [10]	ED50 (Mus musculus [11])	Control (Mus musculus [12])	Acute electroshock activity (Mus musculus [13])	ED50 (Rattus norvegicus [14])	inhibition [18]	Shift [19]	Mean no. of shocks (Rattus norvegicus [28])	Mean no. of shocks (Rattus norvegicus [29])	Mean no. of shocks (Rattus norvegicus [30])	Mean no. of shocks (Rattus norvegicus [31])	Mean no. of shocks (Rattus norvegicus [32])	Change in Cl- current [33]	other results
CN1C(=O)CN=C(c2ccccc2)c2cc(Cl)ccc21 [DIAZEPAM]	–	–	–	–	–	–	–	–	–	–	–	–	–	–	–	ED50 (Mus musculus [1]): 0.5 mg/kg; Control (Mus musculus [2]): 0.44%; ED50 (Mus musculus [3]): > 30 mg/kg
CC(C)(C)OC(=O)c1ncn2c1CN(C(=O)N1CCCC1)c1cc(Cl)ccc1-2.CCCC(=O)O	0.00256 µM	0.53	0.38	14 mg/kg	105%	inactive	29.7 mg/kg	–	–	–	–	–	–	–	–	AUC [4]: 3.68 µg·h/mL; Cmax [5]: 0.33 µg/mL; Tmax [6]: 1 h; half-life [7]: 7.6 h
C[C@@H]1CN(C(=O)N2Cc3c(C(=O)OC(C)(C)C)ncn3-c3ccc(Cl)cc32)C[C@H](C)N1C	0.00448 µM	–	-0.2	7 mg/kg	36%	inactive	14.8 mg/kg	86%	-0.06	8.4	8	7	18	18	1	Clp (Rattus norvegicus [15]): 2.71 L/h/kg; AUC (Rattus norvegicus [16]): 3.57 µg·h/mL; half-life [17]: 0.57 h; Change in Cl- current [20]: 1; Gellar cook activity (Rattus norvegicus [21]): 38; Gellar cook activity (Rattus norvegicus [22]): 56; Gellar cook activity (Rattus norvegicus [23]): 36; Gellar cook activity (Rattus norvegicus [24]): 22; Gellar cook activity (Rattus norvegicus [25]): 53; Gellar cook activity (Rattus norvegicus [26]): 65; Mean no. of shocks (Rattus norvegicus [27]): 13
C[C@H]1CN(C(=O)N2Cc3c(C(=O)OC(C)(C)C)ncn3-c3ccc(Cl)cc32)C[C@H](C)N1	0.0167 µM	–	0.4	> 30 mg/kg	69%	–	7.4 mg/kg	45%	0.37	3.3	3.9	5.2	8.8	5.6	1.05	clearance [34]: 1.07 L/h/kg; AUC [35]: 5.01 µg·h/mL; AUC [36]: 2.62 µg·h/mL; Cmax [37]: 0.66 µg/mL; bioavailability [38]: 54%; Tmax [39]: 0.25 h; half-life [40]: 1.5 h; half-life [41]: 2.4 h; Acute electroshock activity (Mus musculus [42]): inactive; Mean no. of shocks (Rattus norvegicus [43]): 14.8
CC(C)(C)OC(=O)c1ncn2c1CN(C(=O)N1CCN(C(C)(C)C)CC1)c1cc(Cl)ccc1-2	0.0209 µM	-0.03	0.12	> 30 mg/kg	–	–	50 mg/kg	62%	–	–	–	–	–	–	–	Acute electroshock activity (Mus musculus [44]): Active

— ChEMBL document CHEMBL1132620, “Piperazine imidazo[1,5-a]quinoxaline ureas as high-affinity GABAA ligands of dual functionality” (J Med Chem, 1999)
